Measured values from paper PMC6028879 (Clinical Pharmacokinetics, 2018).

How the values were obtained:
Drug-drug interaction = type: in vivo, human; conditions: ITZ 200 mg oral solution once daily; during the blood sampling period for VPR
Summary of the method: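 This was a fixed-sequence, open-label study. In period 1, the test compound was given as a single oral 4 mg tablet, fasted, with water. After a washout of ≥ 4 weeks, itraconazole 200 mg oral solution was given once daily for 14 days. On day 4 the test compound was dosed 1 h after itraconazole. Plasma was sampled to 11 or 13 days and measured by validated LC–MS/MS. Non-compartmental analysis was used. Log-transformed AUC0–11d and Cmax were analysed by ANOVA with treatment and subject effects, giving ratio estimates, 90% CI and 95% PI.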

[1] = ulipristal acetate with ketoconazole; cited from earlier work

| geometric mean ITZ trough concentrations (Drug-drug interaction) | Structure (SMILES) | increase in exposure with ketoconazole [1] |
| --- | --- | --- |
| above 530 µg/L | CCC(C)n1ncn(-c2ccc(N3CCN(c4ccc(OCC5COC(Cn6cncn6)(c6ccc(Cl)cc6Cl)O5)cc4)CC3)cc2)c1=O (centres unmarked) [ITZ, Itraconazole] | – |
| – | CC(=O)O[C@]1(C(C)=O)CC[C@H]2[C@@H]3CCC4=CC(=O)CCC4=C3[C@@H](c3ccc(N(C)C)cc3)C[C@@]21C [ulipristal acetate] | 5.8 fold |
